Data as given in paper PMC4102658 (Circulation. Cardiovascular imaging, 2014).

Target: T1, fibrin (Rattus norvegicus, UniProt P02680+P06399+P14480)
T1 sequence (P06399 20-550 isoform P06399-2 limits assumed): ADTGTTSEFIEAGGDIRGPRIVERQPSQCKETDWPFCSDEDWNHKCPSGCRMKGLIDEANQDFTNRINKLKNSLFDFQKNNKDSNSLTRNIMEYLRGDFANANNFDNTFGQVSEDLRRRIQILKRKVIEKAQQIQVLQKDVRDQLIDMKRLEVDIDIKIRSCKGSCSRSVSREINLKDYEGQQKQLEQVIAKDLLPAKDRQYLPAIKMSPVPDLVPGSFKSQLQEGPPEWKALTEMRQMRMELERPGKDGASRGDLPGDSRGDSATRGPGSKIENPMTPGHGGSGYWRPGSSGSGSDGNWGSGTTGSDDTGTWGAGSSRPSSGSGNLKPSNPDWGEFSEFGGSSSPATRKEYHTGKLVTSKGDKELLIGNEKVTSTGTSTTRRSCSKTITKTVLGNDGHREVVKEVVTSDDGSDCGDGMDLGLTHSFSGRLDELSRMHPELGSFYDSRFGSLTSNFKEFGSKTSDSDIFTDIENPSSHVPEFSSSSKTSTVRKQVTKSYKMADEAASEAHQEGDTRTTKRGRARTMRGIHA
T1 sequence (P14480 33-479 limits assumed): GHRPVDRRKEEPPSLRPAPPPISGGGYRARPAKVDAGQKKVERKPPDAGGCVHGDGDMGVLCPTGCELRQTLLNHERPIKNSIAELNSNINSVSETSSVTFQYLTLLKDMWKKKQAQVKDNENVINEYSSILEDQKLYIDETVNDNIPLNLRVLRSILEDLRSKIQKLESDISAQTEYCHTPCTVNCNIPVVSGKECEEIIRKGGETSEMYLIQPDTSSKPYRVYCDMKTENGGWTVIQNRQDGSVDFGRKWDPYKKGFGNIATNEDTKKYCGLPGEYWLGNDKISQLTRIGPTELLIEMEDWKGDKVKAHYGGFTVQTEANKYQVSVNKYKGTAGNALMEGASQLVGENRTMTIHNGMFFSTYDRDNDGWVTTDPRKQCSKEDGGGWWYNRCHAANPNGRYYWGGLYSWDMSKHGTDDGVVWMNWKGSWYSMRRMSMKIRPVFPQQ
T1 sequence (P02680 26-437 isoform P02680-2 limits assumed): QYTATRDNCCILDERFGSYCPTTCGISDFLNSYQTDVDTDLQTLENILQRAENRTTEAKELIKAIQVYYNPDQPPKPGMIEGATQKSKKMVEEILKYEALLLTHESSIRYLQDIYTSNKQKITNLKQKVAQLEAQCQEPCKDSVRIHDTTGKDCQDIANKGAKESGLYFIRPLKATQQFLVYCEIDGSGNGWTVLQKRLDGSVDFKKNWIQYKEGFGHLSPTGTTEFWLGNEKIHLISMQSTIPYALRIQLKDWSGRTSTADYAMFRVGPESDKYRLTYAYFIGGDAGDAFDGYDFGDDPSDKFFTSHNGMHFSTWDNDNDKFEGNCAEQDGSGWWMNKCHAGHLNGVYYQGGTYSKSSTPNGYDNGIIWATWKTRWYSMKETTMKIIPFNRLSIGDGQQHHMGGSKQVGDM
Assay: brain autoradiography, embolic stroke with rtPA or vehicle
Assay type: in vivo
Conditions: rtPA-treated animals
Summary of the method: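 Rats with embolic clot in ICA/MCA got ~300 μCi probe (0.3–0.4 mL, saline flush) 15–30 min after surgery. About 1 h after clot injection they received rtPA (10 mg/kg i.v., 10% bolus, 90% infused over 30 min) or 1 mL saline. Euthanised after 45 min baseline plus 90 min PET. 2 mm brain sections autoradiographed; ipsilateral/contralateral ICA-MCA ROI activity ratio; mean ± S.E.M.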

rtPA: recombinant tissue plasminogen activator (alteplase), thrombolytic treatment
ipsilateral to contralateral ICA-MCA ratio by autoradiography with FBP7: ~1
